HTRA1 inhibitor: HTRA1 (human) protease inhibition; Q92743; recombinant HTRA1, FP-rhodamine activity-based probe, fluorescence polarization; inhibition, % at 5.96 µM; 340,000 tested, 0.5% active; AID 504803; in the data active = inhibition above about 36%;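 also: 0% = enzyme with DMSO and 100% = wells lacking enzyme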
PRMT1 FP inh: blocks human protein arginine methyltransferase 1; Q99873; recombinant PRMT1, activity-based probe fluorescence polarization; inhibition, % at 2.79 µM; 370,000 tested, 1.3% active; AID 652257;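 active = inhibition above about 21% made by adding two undisclosed values, limit read from the data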
TCR CD3 inh: inhibitors of human TCR-CD3 interaction. inhibition, % at 9.4 µM. TAMRA-labeled TCR probe fluorescence, biochemical. 360,000 tested, 0.37% active; in the data active = inhibition above about 19%;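 also: recombinant mutant TCR 2C K166C tagged with TAMRA read by polarization; 0% = receptor in buffer alone and 100% = receptor with positive control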
ABHD4 inh: inhibits mouse alpha/beta hydrolase domain 4; Q8VD66; purified mABHD4, FP-Rh probe fluorescence polarization; inhibition, % at 8.92 µM; 370,000 tested, 0.54% active; AID 720543;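 active = inhibition exceeding the mean over every tested compound plus 3 SD, cut at about 30% in these data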;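 also: 0% = plate median of compound wells and 100% = S159A mutant with DMSO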
Target sequence (Q8VD66 whole entry, looked up, the tested form may be a part): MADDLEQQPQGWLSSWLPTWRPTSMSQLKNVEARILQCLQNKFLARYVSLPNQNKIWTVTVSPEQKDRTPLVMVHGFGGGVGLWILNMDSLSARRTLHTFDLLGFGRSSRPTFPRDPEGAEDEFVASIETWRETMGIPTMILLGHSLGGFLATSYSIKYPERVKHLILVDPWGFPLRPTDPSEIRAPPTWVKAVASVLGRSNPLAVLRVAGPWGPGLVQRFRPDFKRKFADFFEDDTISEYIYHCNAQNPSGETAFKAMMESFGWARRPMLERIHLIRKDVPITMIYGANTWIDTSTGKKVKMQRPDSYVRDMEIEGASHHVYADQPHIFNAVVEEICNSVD
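Assay system: wild-type mouse ABHD4 protein; compound: single nominal dose of 8.92 µM, 0.89% DMSO final; schedule: 45 min + 60 min at 25 °C; measured by: FP readout, ex 525 nm / em 598 nm; evaluation: % inhibition of FP-Rh probe binding versus controls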
SIAE primary: blocks human sialic acid acetylesterase; SIAE FP-Rh probe binding, fluorescence polarization; Q9HAT2; inhibition, % at 9.66 µM; 370,000 tested, 0.69% active;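 active = inhibition above a cutoff: mean of compounds within the control limits plus 3 SD of those, cut at about 17% in these data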;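 also: 0% = plate median of compound wells and 100% = probe without SIAE protein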
rCAG binder: r(CAG) repeat RNA binding; AID 651821; 370,000 tested, 1.3% active; TO-PRO-1 dye displacement fluorescence; inhibition, % at 3 µM;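 active = inhibition above the plate cutoff, the mean of all test compounds on that plate plus 3 SD, cut at about 35% in these data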;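 also: 0% = DMSO alone and 100% = 100 µM mitoxantrone as full dye displacement; higher means more dye released from RNA so lower well fluorescence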
rCAG bind conf: r(CAG) RNA repeat binding, confirmation | TO-PRO-1 dye displacement fluorescence | inhibition, % at 3 µM | 4,300 tested, 70% active | shares compounds with rCAG binder;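 active = inhibition above a per-plate cutoff, the mean inhibition of sample wells plus 3 SD, cut at about 35% in these data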;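 also: loss of TO-PRO-1 fluorescence as compound displaces dye from 1x1 AA loop RNA; 0% = DMSO only wells and 100% = 100 µM mitoxantrone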
dCAG dye counter: counter-screen for rCAG RNA binders: DNA CAG dye complex inhibitors | shares compounds with rCAG binder | d(CAG) DNA oligo TO-PRO-1 dye displacement, fluorescence | inhibition, % at 3 µM | 4,300 tested, 94% active | AID 652068;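 active = inhibition above its plate's cutoff, the mean test-well inhibition plus 3 SD, cut at about 4.8% in these data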;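 also: 0% = DNA dye mix with DMSO and 100% = 100 µM mitoxantrone; hits displace the dye from DNA and so lower well fluorescence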
PRMT1 inh conf: PRMT1 (human) inhibition, FP confirmation; shares compounds with PRMT1 FP inh; recombinant His-PRMT1, activity-based probe fluorescence polarization; inhibition, % at 2.79 µM; 3,300 tested, 42% active;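 active = mean inhibition across replicates above the hit cutoff derived for the earlier primary screen, cut at about 22% in these data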
Numbers without * were called inactive. The list is not random: actives were taken first. Their share in the collection is about 3.5%.

Screening COc1cc(Cl)c(C)cc1NC(=O)CSc1sc2c(O)cc(=O)[nH]c2c1C#N returned HTRA1 inhibitor -3, PRMT1 FP inh 36*, TCR CD3 inh -3, ABHD4 inh -4, SIAE primary -7, rCAG binder 49*, rCAG bind conf 55*, dCAG dye counter 30* and PRMT1 inh conf 12.
Screening COc1ccc(NC(=O)CSc2ncnc3scc(-c4ccc(C)cc4)c23)cc1OC returned PRMT1 FP inh -1, ABHD4 inh 1, SIAE primary 2 and rCAG binder 9.
For S=c1[nH]nc(-c2cc(-c3ccccc3)n[nH]2)n1/N=C/c1ccc(Br)s1 the results were HTRA1 inhibitor -10, PRMT1 FP inh 28*, TCR CD3 inh -1, ABHD4 inh -3, SIAE primary -20, rCAG binder 71*, rCAG bind conf 79*, dCAG dye counter 46* and PRMT1 inh conf 13.
For O=C(C1CCCN1S(=O)(=O)c1ccc(Br)s1)N1CCc2ccccc2C1 (stereo not drawn) the results were PRMT1 FP inh -1, ABHD4 inh -3, SIAE primary -3 and rCAG binder 4.
`O=[N+]([O-])c1ccc(OCCCN2CCC(C(O)(c3ccccc3)c3ccccc3)CC2)c(Cl)c1` gave PRMT1 FP inh -4, ABHD4 inh 5, SIAE primary 0 and rCAG binder 2.
For Cc1cc(=O)n2[nH]c(N)c(N=Nc3ccccc3)c2n1 the results were HTRA1 inhibitor 4, PRMT1 FP inh -2, TCR CD3 inh 2, ABHD4 inh -2, SIAE primary 6 and rCAG binder 6.
`Cc1nc2ccccc2c(=O)n1/N=C/c1cc(Br)ccc1O` gave HTRA1 inhibitor -1, PRMT1 FP inh -1, TCR CD3 inh 8, ABHD4 inh 6, SIAE primary 5 and rCAG binder 0.
Screening CCOC(=O)N1CCN(C(=O)COc2cccc3c2CCN(Cc2ccc(F)cc2)C3=O)CC1 returned HTRA1 inhibitor -11, PRMT1 FP inh 2, TCR CD3 inh -2, ABHD4 inh 4, SIAE primary -1 and rCAG binder 1.
O=C(CCCSc1ccc(Cl)cc1)Nc1cc(S(=O)(=O)N2CCOCC2)ccc1O was read as HTRA1 inhibitor -5, PRMT1 FP inh 49*, TCR CD3 inh -3, ABHD4 inh 10, SIAE primary -8, rCAG binder 40*, rCAG bind conf 49*, dCAG dye counter 16* and PRMT1 inh conf 22*.
`CC(=O)Nc1cccc(/C(C)=N/NS(=O)(=O)c2ccc(C)cc2)c1` gave HTRA1 inhibitor 12, PRMT1 FP inh -1, TCR CD3 inh 8, ABHD4 inh 2, SIAE primary 0 and rCAG binder 0.
COc1ccc2ccccc2c1C=NNC(=O)c1cc(-c2ccc(C)cc2)n[nH]1 was read as PRMT1 FP inh 0, ABHD4 inh -68, SIAE primary -46 and rCAG binder 18.
O=C(O)Cn1cc(/C=N/Nc2ccc([N+](=O)[O-])cn2)c2ccccc21 was read as HTRA1 inhibitor 7, PRMT1 FP inh 28*, TCR CD3 inh -12, ABHD4 inh 7, SIAE primary -3, rCAG binder 37*, rCAG bind conf 27, dCAG dye counter 7.5* and PRMT1 inh conf 6.
For Cc1ccc(-c2n[nH]c(=S)n2/N=C/C=C\c2ccccc2[N+](=O)[O-])cc1 the results were HTRA1 inhibitor -13, PRMT1 FP inh 30*, TCR CD3 inh 4, ABHD4 inh 4, SIAE primary 3, rCAG binder 35*, rCAG bind conf 33, dCAG dye counter 11* and PRMT1 inh conf 15.
Screening COc1ccc(OC)c(S(=O)(=O)N2CCC(C(=O)NCc3cccs3)CC2)c1 returned PRMT1 FP inh -5, ABHD4 inh -4, SIAE primary 6 and rCAG binder 4.

Screens as filed in PubChem BioAssay.
